The full list was thinned out, with hits kept by preference.
T cruzi repl: inhibitors of intracellular T. cruzi growth, primary screen, luminescence, NIH3T3 host cells; hit rate 1.4% among 300,000; AID 1885, 2009; T. cruzi beta-gal in NIH3T3, 90 h; inhibition, % (concentration not given with the values);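 active = mean inhibition across valid replicates above about 55%, limit read from the data; inconclusive = mean below that limit but half or more replicates reach it; inactive = mean below it, under half of replicates reach it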;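 note: signal also drops with host cell toxicity which is not excluded here; 0% = plate median of DMSO wells and 100% = zero luminescence signal; higher percent means less beta-gal luminescence so fewer parasites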
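Material: NIH/3T3 host cells with β-galactosidase reporter T. cruzi; Input: 5,000 host fibroblasts per well; Medium: DMEM, 2% fetal bovine serum; Compound: 50 nL DMSO compound solution per well; Schedule: 3 h host attachment, then at least 90 h co-culture; Detection: luminescent β-galactosidase signal after 60 min lysis.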
Calb FLC: C. albicans growth inhibition with fluconazole, primary screen, CaCi-2 strain, Alamar Blue fluorescence. C. albicans CaCi-2 + fluconazole, 48 h. growth inhibition, % (test concentration not listed). hit rate 0.57% among 300,000. AID 1979, 2009;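 active = growth inhibition above about 58% in most replicates, limit read from the data, passing the limit was not always enough; inconclusive = exactly half the replicates above a set limit; inactive = most replicates below a set limit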;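 note: all wells also contain fluconazole at 8 µg/ml as a sub-toxic cotreatment; 0% = median of DMSO wells and 100% = median of geldanamycin control wells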
PolyA inhibitor: polyadenylation inhibitors in yeast reporter cells, primary screen, luminescence, S. cerevisiae | AID 1875, 2009 | S. cerevisiae SKY197-pL101 polyadenylation reporter, beta-gal luminescence; efflux-impaired pdr1/pdr3 knockout yeast; score 100 = 6 SD above DMSO | activity score, % at 12 µM | hit rate 0.02% among 300,000;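 active = lowest replicate activity score at least 50, where 100 means six control SD above control mean; inconclusive = lowest score under 50 but half or more replicates reach 50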;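 note: yeast exposed to compound for 9 h at 30 °C; higher score means more reporter readthrough which indicates perturbed polyadenylation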
L major viab: Leishmania major promastigote growth inhibition, primary screen; Leishmania major promastigotes, resazurin fluorescence viability; inhibition, % at 10 µM; hit rate 9% among 200,000; AID 1063, 2008; in the data active = inhibition above about 50%;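 note: promastigotes grown with compound for 44 hours at 28 °C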
NLRP3 yeast inh: NALP3 inflammasome inhibitors in reconstituted yeast, primary screen, luminescence, uHTS; Yeast reconstituted NLRP3/ASC/caspase-1, beta-gal luminescence, 24 h; inhibition, % at 10 µM; hit rate 0.39% among 330,000;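 active = inhibition of 50% or more; inactive = inhibition below 50%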;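 note: plate controls were induced DMSO wells for no effect and uninduced yeast grown without galactose for full effect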
NALP1 yeast inh: NALP1 inflammasome inhibitors in reconstituted yeast, colorimetric, S. cerevisiae, triplicate retest | S. cerevisiae NALP1/ASC/caspase-1 growth, X-gal OD620, 72 h | inhibition, % at 10 µM | hit rate 0.61% among 280,000 | AID 2071, 2009; in the data active = inhibition mostly above about 24%, no sharp cut-off; inactive = mostly below about 32%
* = called active by the depositor; ? = inconclusive; / = not tested or not shown.

SMILES	T cruzi repl	Calb FLC	PolyA inhibitor	L major viab	NLRP3 yeast inh	NALP1 yeast inh
COc1cc2c(-c3ccc4cc[nH]c4c3)c(-c3ccc(C#N)cc3)oc(=O)c2cc1OC	/	/	/	/	5	/
CCOC(=O)c1ccc(NC(=S)N(CCN2CCCCCC2)Cc2ccco2)cc1	25	-19	-3	95*	16	2
O=c1c2cc([N+](=O)[O-])cc([N+](=O)[O-])c2[nH]n1-c1ccccc1	3	2	-9	/	14	18
C=CCSc1nnc(CNC(=O)c2ccc(Cl)cc2)n1CC	-3	3	22	0	6	-10
Cc1ccc(C)c(NC(=O)COC(=O)c2ccc3ccccc3n2)c1	/	/	/	/	14	/
C/C(=N\NC(=O)c1ccc(-c2ccccc2)cc1)c1ccco1	-5	-5	-2	/	18	-1
Fc1cccc(F)c1CSc1nc2ccccc2[nH]1	-8	-10	-2	100*	26	8
Cn1c(CSc2nc3ccccc3n2C)nc2ccccc21	3	26	-15	4	6	18
COCCn1c(=NC(=O)c2ccc(S(=O)(=O)N3CCCc4ccccc43)cc2)sc2cc(S(C)(=O)=O)ccc21	35	2	-13	100*	12	28
Cc1cc(S(=O)(=O)NCc2ccccc2)ccc1OCC(=O)NCc1ccccn1	2	-4	3	/	2	5
Cn1c(SCC(=O)N2CCCc3ccccc32)nnc1-c1ccccc1	-10	71	18	-6	5	16
Cc1cccc(N2CCN(c3ccc(N4C(=O)CCCC4=O)cc3[N+](=O)[O-])CC2)c1C	14	3	-2	58*	8	36
OC(CNCc1ccccc1)Cn1ccc2ccccc21 (stereo unspecified)	2	-9	3	96*	13	44
Cc1ccc(C(OCC(O)CNC(C)c2ccccc2)c2ccccc2)cc1 (stereo unspecified)	50	-1	23	77*	21	15
COc1cc2c(cc1NC(=O)CN(C)Cc1ccc(OC)c(OC)c1)oc1ccccc12	50	-10	-5	28	6	21
Cc1cc(C(=O)COC(=O)CC2Sc3ccccc3NC2=O)c(C)n1-c1ccc2c(c1)OCO2 (stereo unspecified)	9	-12	2	55*	15	34
O=C(Oc1c(Cl)cc(Cl)c2cccnc12)N1CCOCC1	-7	92*	-32	0	-4	-12
Cc1noc(/C=C/c2cccs2)c1S(=O)(=O)N1CCC(C(=O)NCCCN2CCCC(C)C2)CC1 (stereo unspecified)	24	23	-9	96*	17	-1
S=C(Nc1ccccc1Cl)N(Cc1cccnc1)Cc1ccco1	38	-7	-21	95*	4	10
CCC(C)n1ncn(-c2ccc(N3CCN(c4ccc(OCC5COC(Cn6cncn6)(c6ccc(Cl)cc6Cl)O5)cc4)CC3)cc2)c1=O (stereo unspecified)	55*	/	-6	/	28	7
COc1ccc(Cl)cc1NC(=S)NCCC(c1ccccc1)c1ccccc1	56*	?	-5	41	21	14
O=C1C(Cl)=C(NC2CCCCC2)C(=O)N1Cc1ccccc1	21	2	-16	-7	1	8
CCOc1ccc(-n2c(SCc3ccc(C(=O)OC)o3)nc3c(c2=O)SCC3)cc1	/	/	/	83*	12	7
CC1=C(C(=O)OCC2CCCO2)C(c2ccc(F)cc2)NC(=O)N1 (stereo unspecified)	-4	-4	/	-8	3	41*
COc1ccccc1NC(=S)N(CCN1CCOCC1)Cc1ccccc1F	1	-2	-26	6	8	-2
SMILES	T cruzi repl	Calb FLC	PolyA inhibitor	L major viab	NLRP3 yeast inh	NALP1 yeast inh
Cc1cc(C)cc(NS(=O)(=O)c2ccc3c(c2)c(=O)n(C)c(=O)n3C)c1	1	-3	8	97*	6	8
CCC(C)n1c(SCC(=O)NC(=O)Nc2ccc3c(c2)OCCO3)nc2ccccc2c1=O (stereo unspecified)	66*	-10	3	86*	15	30
CC(C)(C)n1nnnc1C(c1cccc(C#N)c1)N1CCC(Cc2ccccc2)CC1 (stereo unspecified)	81*	9	-9	83*	6	1
O=C1N/C(=C\c2ccc(O)cc2)C(=O)c2ccccc21	-7	20	4	100*	7	5
N#Cc1ccc(N2CCN(C(=O)c3cccc(F)c3)CC2)c(F)c1	-8	1	13	-2	15	26
COCC(=O)NNS(=O)(=O)c1ccccc1[N+](=O)[O-]	-10	-10	18	54*	-2	-38
COc1cccc(NC(=O)N2CCCC(C(=O)NC3CCCCC3C)C2)c1 (stereo unspecified)	10	-5	-11	/	9	8
